Screening results (PubChem BioAssay)
Pyk2 oligo antag: antagonists of Pyk2 self-association, primary screen, Q293 cells, FERM NanoBiT luminescence, HTS; Protein-tyrosine kinase 2-beta (Homo sapiens), Q14289; active compounds read low; z-score (the deposit names both 25 µM and 10 µM); hit rate 0.83% among 99,000; AID 1347419, 2020;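 active = Z-score of -3 or lower, scaled per plate to the spread of control and sample wells; inactive = z-score above -3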;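 note: negative z-score means lost luminescence so less FERM oligomerization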
Target sequence (Q14289 whole entry, looked up): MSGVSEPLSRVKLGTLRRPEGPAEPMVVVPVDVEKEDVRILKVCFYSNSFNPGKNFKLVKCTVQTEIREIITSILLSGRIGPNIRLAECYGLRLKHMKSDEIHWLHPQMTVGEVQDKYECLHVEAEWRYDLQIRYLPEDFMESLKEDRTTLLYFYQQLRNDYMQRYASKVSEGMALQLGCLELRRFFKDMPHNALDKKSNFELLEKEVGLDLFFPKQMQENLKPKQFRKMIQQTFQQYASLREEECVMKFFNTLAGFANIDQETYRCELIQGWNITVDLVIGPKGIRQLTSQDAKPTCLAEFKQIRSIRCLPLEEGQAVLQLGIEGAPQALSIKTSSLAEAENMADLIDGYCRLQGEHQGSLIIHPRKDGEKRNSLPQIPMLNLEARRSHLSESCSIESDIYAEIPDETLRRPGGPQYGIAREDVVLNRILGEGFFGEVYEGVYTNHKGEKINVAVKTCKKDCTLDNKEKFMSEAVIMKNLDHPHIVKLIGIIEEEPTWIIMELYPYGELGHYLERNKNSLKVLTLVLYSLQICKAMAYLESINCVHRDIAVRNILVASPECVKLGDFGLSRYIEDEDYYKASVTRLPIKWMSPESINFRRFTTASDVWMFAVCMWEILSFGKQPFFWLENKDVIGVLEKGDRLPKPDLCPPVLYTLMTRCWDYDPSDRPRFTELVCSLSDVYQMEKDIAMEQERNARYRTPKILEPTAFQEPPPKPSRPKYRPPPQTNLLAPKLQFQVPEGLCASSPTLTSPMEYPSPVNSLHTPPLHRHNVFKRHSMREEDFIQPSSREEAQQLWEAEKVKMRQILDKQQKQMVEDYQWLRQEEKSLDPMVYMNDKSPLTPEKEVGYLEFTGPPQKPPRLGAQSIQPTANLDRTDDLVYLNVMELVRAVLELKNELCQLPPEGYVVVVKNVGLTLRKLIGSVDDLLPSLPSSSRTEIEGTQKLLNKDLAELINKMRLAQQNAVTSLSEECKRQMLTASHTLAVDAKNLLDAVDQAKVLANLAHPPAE
tolC growth inh: growth inhibitors of E. coli tolC mutant, primary screen, strain BW25113 ΔtolC::kan, 384-well; hit rate 2.2% among 65,000; growth inhibition, % at 10 µM (by protocol); AID 573, 2007; OD615;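 active = growth inhibition at or above a cutoff equal to the mean over every tested compound plus 3 SD, cut at about 60% in these data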;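 note: growth measured after 20 h incubation at 37 °C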
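Test system – E. coli BW25113 ΔtolC::kan, tolC deletion mutant strain · Detection – OD at 615 nm · Buffer or medium – LB with kanamycin 50 µg/mL · Times – 20 h compound exposure of bacteria at 37 °C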
PostGolgi ctrl: growth inhibition of yeast control strain, primary screen, counter-screen for post-Golgi transport modulator project; efflux-deficient yeast background strain, growth absorbance A615, 16 h; inhibition, % at 10 µM; hit rate 5% among 98,000
Ecoli WT expand: growth inhibitors of wild-type E. coli, primary screen, strain BW25113, expanded library, OD600. OD600 absorbance. growth inhibition, % at 100 µM. hit rate 0.15% among 98,000. AID 710, 2007;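 active = growth inhibition above about 50% at one test dose, limit read from the data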;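 note: growth measured after 20 h incubation at 37 °C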
PostGolgi yeast: phenotypic screen on post-Golgi transport, primary screen. hit rate 0.9% among 98,000. post-Golgi transport phenotypic cell assay. inhibition, % at 10 µM;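 note: yeast cells grown in 1536-well plates; yeast grown about 18 h at 30C before absorbance read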
Cav3 T inh: Cav3.2 calcium influx blockers – cell-based, Fluo-4 calcium fluorescence, FDSS, MLSMR library, primary screen; Voltage-dependent T-type calcium channel subunit alpha-1H (Homo sapiens), O95180; Cav3.2-expressing cells; active compounds read low; B-score at 10 µM; hit rate 4% among 100,000; AID 449739, 2010;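 active = single-dose well whose peak fluorescence ratio is a statistical outlier from its plate by either plate-standardised score or position-corrected B-score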
Hits are given with their value; - = inactive; . = no result shown. Most compounds without a hit are left out; they make up all but 8.7% or so of the library. Cut-off read from the data, not from the text of the source, unless noted: active = inhibition above about 30%; inactive = the rest.

SMILES | Pyk2 oligo antag | tolC growth inh | PostGolgi ctrl | Ecoli WT expand | PostGolgi yeast | Cav3 T inh
COc1ccc(N2CCN(C(c3ccccc3)c3nnnn3Cc3ccc(F)cc3)CC2)cc1 (configuration not stated) | - | - | 34 | - | - | -4.6
COc1ccc(OC)c(C(C)NC(=O)c2ccco2)c1 (configuration not stated) | - | - | - | - | - | -
CCC(=O)c1cc(F)c(N2CCN(S(=O)(=O)c3ccc(C)cc3)CC2)cc1C | - | - | 35 | - | - | -
CCC(OC(=O)c1cc2sccc2n1C)C(=O)NCc1ccco1 (configuration not stated) | - | - | 99 | - | 103 | -
Cc1cc2cc(CN3C(=O)c4ccccc4C3=O)ccc2[nH]1 | . | - | . | . | . | .
CCCCOC(=O)c1ccc(NC(=S)NC(=O)c2c(Br)c(C)nn2C)cc1 | - | . | . | . | . | .
O=C(CCCOc1ccc(Cl)cc1Cl)N1CCCc2ccccc21 | - | . | 48.4 | - | - | -
O=C(c1ccco1)N(CCC(c1ccccc1)c1ccco1)Cc1ccc(F)cc1 (configuration not stated) | - | . | 39.8 | - | - | -3.87
Cc1nnc2n(CCc3ccccc3)c(=O)c3c4c(sc3n12)CCCC4 | . | - | . | . | . | .
CCOC(=O)Cc1csc(NC(=O)c2ccc(S(=O)(=O)N3CCCCC3)cc2)n1 | - | 61.5 | - | - | - | -
Cc1ccc(-c2noc(CSc3nnc(-c4ccncc4)n3-c3ccc(C)cc3)n2)cc1 | - | . | - | - | - | -
CN(C)CC(=O)Nc1cc(C(F)(F)F)ccc1Cl | - | - | - | - | 38 | -
CCCS(=O)(=O)N1CCCC(C(=O)N2CCOCC2)C1 (configuration not stated) | - | - | - | - | - | -
O=C(CN1CCN(c2ncc(C(F)(F)F)cc2Cl)CC1)NCCNc1ncc(C(F)(F)F)cc1Cl | - | . | 85 | - | - | -
CCc1ccccc1N(C(=O)c1cccs1)C1C=CS(=O)(=O)C1 (configuration not stated) | - | - | - | - | - | -
COC(=O)c1ccc(CSc2nc3ccccc3c(=O)n2Cc2ccco2)o1 | - | - | 33.7 | - | - | -
CN(c1ccc(C(=O)O)cc1)S(=O)(=O)c1ccc(Cl)cc1 | - | - | - | - | - | -
Nc1[nH]n2c(=O)c3c(nc2c1N=Nc1ccc(Cl)cc1)CCCC3 | - | . | - | - | - | -8.68
COC(=O)c1cc2c(C)nn(-c3ccccc3)c2s1 | - | - | - | - | - | -
CC(C)C(=O)NCCc1nc(-c2ccccc2Cl)no1 | . | . | . | . | . | -
COc1ccc(OCC(=O)N2CCN(C(=O)COc3ccc(Br)cc3)CC2)cc1 | - | - | 40.7 | - | - | -
CCOCCCN(Cc1ccco1)C(=O)c1cc2c(=O)[nH]c3ccc(C)cc3c2s1 | . | . | - | - | - | -
Cc1cc(C(=O)Nc2c(C)nn(Cc3c(Cl)cccc3Cl)c2C)no1 | - | - | 33 | - | - | -
CCOc1ccccc1NC(=O)CCC(=O)Nc1ccccc1OCC | - | . | - | - | - | -
COC(=O)c1c(NC(=O)CC2Nc3ccccc3NC2=O)sc(C)c1C (configuration not stated) | - | . | - | - | - | -
SMILES | Pyk2 oligo antag | tolC growth inh | PostGolgi ctrl | Ecoli WT expand | PostGolgi yeast | Cav3 T inh
Cc1nn(-c2ccccc2)c(Cl)c1C1C(C#N)=C(N)Oc2c1c(C)nn2-c1ccccc1 (configuration not stated) | - | . | - | - | - | -
CCCn1c(CNS(=O)(=O)c2ccc(C)cc2)nc2ccccc21 | . | - | - | - | - | -
O=C(c1cc(-c2cccs2)nc2ccccc12)N1CCN(S(=O)(=O)c2ccccc2)CC1 | - | . | - | - | - | -4.3
Cc1cccc(C)c1OCCCCc1c(C)n[nH]c1C | - | - | - | - | - | -
CCOc1ccc(C(=O)Nc2c3c(nn2C(C)(C)C)CSC3)cc1OCC | - | - | - | - | - | -3.33
CCOc1ccc(C2C=C(c3ccc(C)cc3)Nc3ncnn32)cc1 (configuration not stated) | . | - | 38 | - | - | -
O=C(Cc1ccc(F)cc1)c1ccc(O)cc1O | - | . | - | - | - | -
CCCCN1CC(O)=C(c2nc3ccccc3[nH]2)C1=N | - | - | 30 | - | - | .
C=C(C)C1CC=C(CN2CC(C)OC(C)C2)CC1 (configuration not stated) | - | . | - | - | 94.8 | -
O=C1CC(c2ccco2)CC2=C1C1c3ccccc3C(=O)N1c1ccccc1N2 (configuration not stated) | - | 89 | - | - | - | -
CCC(C)C(NS(=O)(=O)c1ccc(C)cc1)C(=O)Oc1ccc2c3c(c(=O)oc2c1)CCC3 (configuration not stated) | - | . | 33 | - | - | -
Cn1nc(C(F)(F)F)c(/C=N/OC(=O)c2ccccc2Cl)c1SCc1ccc(Cl)cc1 | - | . | - | - | - | -5
O=S(=O)(Nc1ccc2c(c1)OCCO2)c1ccc2oc3ccccc3c2c1 | - | 98 | 59 | - | - | -5.9
COc1ccccc1N1CCN(CC(O)COc2ccc3c(c2)CCC3)CC1 (configuration not stated) | - | . | - | - | - | -6.1
FC(F)(F)C1=CC(c2ccc(Br)cc2)=NCCN1 | - | . | - | - | - | -
COC(=O)C[C@H]1c2cc(F)cc(F)c2S(=O)(=O)N1C1CCN(Cc2ccccc2)CC1 | . | . | . | . | . | -
CCOC(=O)c1cc(C#N)c(N2CCCC2)nc1-c1ccccc1 | - | . | - | - | - | -
Cc1cc2cc(CCNC(=O)c3ccc(Br)o3)c(=O)[nH]c2cc1C | - | - | 102 | - | - | .
CN(C)C(=O)Cn1c(SCC(=O)Nc2ccc3c(c2)OCO3)nc2ccccc21 | - | . | . | . | . | -
CCC(c1nnnn1C(C)(C)C)N1CCN(c2cc(Cl)ccc2C)CC1 (configuration not stated) | - | - | - | - | - | -3.78
Cc1ccc(NC(=O)c2cc([N+](=O)[O-])ccc2NCc2cccnc2)cc1Cl | -3.7 | . | 31 | - | - | -
CCOC(=O)N1CCN(c2c(NCC3CCN(Cc4cccc(C)c4)CC3)c(=O)c2=O)CC1 | . | - | - | - | - | -
CCn1c(SCC(=O)Nc2sc3c(c2C#N)CCCC3)nnc1-c1ccncc1 | - | . | . | . | . | -
COc1cnn(-c2ccccc2)c(=O)c1SCc1ccc(Cl)cc1Cl | - | . | 36 | - | - | -4
O=C(CN1C(=O)NC2(CCc3ccccc32)C1=O)Nc1cc(C(F)(F)F)ccc1N1CCOCC1 (configuration not stated) | . | - | . | . | . | -
C=CCn1c(SCC(=O)/C(C#N)=C(\C)N)nnc1C1CCCCC1 | - | - | - | - | - | -
CCCCOc1ccc(S(=O)(=O)n2c(C)nc3ccccc32)cc1 | - | 94 | - | - | - | -
CC1(C)Cc2c(C#N)c(NCc3ccco3)nc(-c3ccco3)c2CO1 | - | - | - | - | - | -
COC(=O)c1ccc(Oc2nc(N3CCCCC3)nc(N3CCOCC3)n2)cc1 | - | 66 | - | - | - | -4.3
